Experimental findings from ChEMBL document CHEMBL1122622, “Carbocyclic analogues of xylofuranosylpurine nucleosides. Synthesis and antitumor activity” (J Med Chem, 1984) are described below.

Substrate in the data set: Nc1ncnc2c1ncn2[C@@H]1O[C@H](CO)[C@@H](O)[C@H]1O
Description: Compound was evaluated for the kinetic constant on adenosine deaminase and expressed as Km. An outline of the steps:
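Calf intestinal adenosine deaminase (type III). Adenosine was mixed with a range of test compound concentrations in 1 mL 0.05 M phosphate buffer, pH 7.5, at 25 °C. Reactions were started with 20 milliunits of enzyme, and deamination was followed as the fall in absorbance at 265 nm. Kinetic constants came from Wilkinson analysis, with each point the mean of triplicates.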

B1: Adenosine deaminase (Mus musculus), P03958 (protein)
chain: MAQTPAFNKPKVELHVHLDGAIKPETILYFGKKRGIALPADTVEELRNIIGMDKPLSLPGFLAKFDYYMPVIAGCREAIKRIAYEFVEMKAKEGVVYVEVRYSPHLLANSKVDPMPWNQTEGDVTPDDVVDLVNQGLQEGEQAFGIKVRSILCCMRHQPSWSLEVLELCKKYNQKTVVAMDLAGDETIEGSSLFPGHVEAYEGAVKNGIHRTVHAGEVGSPEVVREAVDILKTERVGHGYHTIEDEALYNRLLKENMHFEVCPWSSYLTGAWDPKTTHAVVRFKNDKANYSLNTDDPLIFKSTLDTDYQMTKKDMGFTEEEFKRLNINAAKSSFLPEEEKKELLERLYREYQ
As for B1, the Km was found to be 7.8 µM.
